The values below come from PubChem BioAssay AID2052 (NMMLSC, 2009).

The structures appear in SMILES notation. The whole screen tested about 330,000 compounds, of which about 220 (0.067%) were called active.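 Rule for the calls: active = response, share of CD8 T cells binding vesicles, and their 90th percentile fluorescence all below set limits (cut at about 80% in these data, passing the limit was not always enough); inactive = the rest, inconclusive results apart.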 The list comes from a sample in which actives are over-represented; it also holds similar structures and randomly drawn compounds. Non-standard residues stand in square brackets, D forms with d. Residues, ends and D or L forms follow the SMILES beside them. ξ: configuration not given here. ξV = CC(C)C(N)C(=O)O

The assay can be described thus: modulators of CD8 T cell-vesicle binding, primary screen, mouse 2C CD8+ T cells, flow cytometry (AID 2052).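 For double positive events: binding gate set so that unloaded-vesicle control wells show 10% double positive cells.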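 For response (vesicle binding): values below 100% mean blocked vesicle binding to the CD8+ T cells.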 The conditions noted are these: 2C CD8+ T cell-vesicle binding, at 7 µM, stronger effect = lower value; double positive events: measured here: CD8+ vesicle-bound cell fraction. The method in brief: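 Assay system: 2C TCR transgenic mouse naive CD8+ T cells, MACS-purified | Read-out: CD8+ gate FL2 mean fluorescence as % of same-row positive control | Signal: High-throughput flow cytometry with anti-B7-1 and anti-CD8 staining | Timing: Binding step 1.5 h, 37 °C, antibody labelling 20 min, ice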
`CC(=O)Nc1ccc(S(=O)(=O)Oc2ccc(Br)cc2C(=S)N2CCOCC2)cc1`: the double positive events is 35.8% and the response (vesicle binding) was 429% (inactive).
In the case of `Cc1c(NC(=S)Nc2ccccc2)c(=O)n(-c2ccccc2)n1C`, the double positive events stood at 28% and the response (vesicle binding) was 297% (inactive).
The corresponding values for `CCOC(=O)c1cccc(NC(=O)C2CCCN(S(=O)(=O)c3cnc[nH]3)C2)c1` (stereo unspecified) are 47.8% and 586% (inactive).
The corresponding values for `Cc1oc2c(F)c(F)c(F)c(F)c2c1S(=O)(=O)Nc1cccc(C(F)(F)F)c1` are 13.2% and 170% (inactive).
As for `CSc1ccccc1C(=O)OCC(=O)N1CCN(C(C)=O)CC1`, the double positive events came to 34.9% and the response (vesicle binding) is 823% (inactive).
The matching figures for `CCCN1CCN(C(=O)Cn2ncc3ccccc32)CC1`: 45.8% and 326% (inactive).
The matching figures for `Cc1ccc(C(=O)Nc2ccc(C)c(S(=O)(=O)N(C)C)c2)s1`: 45.5% and 218% (inactive).
The matching figures for `Cc1ccccc1NC(=O)Nc1ccccc1N1CCCCC1`: 27.3% and 308% (inactive).
For `COc1ccc(CCNC(=O)CN(c2ccccc2)S(C)(=O)=O)cc1OC`, the double positive events stood at 42.8% and the response (vesicle binding) is 345% (inactive).
For the compound `CN1C(C(=O)NCC2CC2)CC2Cn3c(nc4ccccc43)C21` (stereo unspecified), the double positive events was 12.7% and the response (vesicle binding) was 473% (inactive).
The corresponding values for `C1=C(N2CCOCC2)/C(=C/c2nc3ccccc3[nH]2)CC1` are 33.6% and 242% (inactive).
With `CCN1CCN(C(=O)c2cc3cc4ccc(OC)cc4nc3s2)CC1`, the double positive events came out at 24.6% and the response (vesicle binding) was 601% (inactive).
Regarding `Cc1ccc(NC(=O)CN(C)S(=O)(=O)c2cnc[nH]2)cc1C`, the double positive events is 18.7% and the response (vesicle binding) is 261% (inactive).
The matching figures for `O=C(NCc1ccncc1)C1CCCN(S(=O)(=O)c2ccc(Br)cc2)C1` (stereo unspecified): 50.3% and 342% (inactive).
The matching figures for `Nn1c(SCC(=O)Nc2nccs2)nncc1=O`: 30.5% and 224% (inactive).
Regarding `O=C(COC(=O)Cc1c[nH]c2ccccc12)NCCc1ccccc1`, the double positive events stood at 19.5% and the response (vesicle binding) was 241% (inactive).
For the compound `O=C(O)c1ccccc1-c1ccccc1C(=O)NCCc1ccccc1`, the double positive events stood at 29.9% and the response (vesicle binding) is 437% (inactive).
The matching figures for `CCOC(=O)C(=CNNc1ccsc1C(=O)OC)C(=O)OCC`: 17.6% and 541% (inactive).
The matching figures for `Cc1ccc(OCC(=O)Nc2ccc(C(=O)O)cc2NC(=O)COc2ccc(C)c(C)c2)cc1C`: 35.6% and 196% (inactive).
The matching figures for `O=C1C=C(c2cccc(Br)c2)C[C@@H](c2ccc(F)cc2)C1`: 26% and 405% (inactive).
As for `COC(=O)C(C(=O)Nc1cccc(C)n1)C1CCCCCC1` (stereo unspecified), the double positive events worked out at 44.3% and the response (vesicle binding) was 158% (inactive).
Consider `CCc1ccc(NC(=O)C(=O)N/N=C(\C)CC(=O)NCCOC)cc1`, for which the double positive events was determined as 23.6% and the response (vesicle binding) was 154% (inactive).
The matching figures for `CCCCCC1CCC(c2nnc(SCC(C)=O)o2)CC1` (stereo unspecified): 19.4% and 214% (inactive).
The matching figures for `COc1ccc(/C=C(/NC(=O)c2ccccc2)C(=O)Nc2cccc(C(=O)O)c2)cc1`: 39.2% and 259% (inactive).
As to `COc1cc(N)c(Cl)cc1C(=O)OCC(=O)c1ccc2c(c1)NC(=O)CO2`, the double positive events came out at 29.1% and the response (vesicle binding) is 484% (inactive).
The corresponding values for `COc1ccc(CNc2nnnn2C)cc1` are 4% and 0% (active).
For `Cc1noc(C)c1CSc1nnc2ccc3ccccc3n12`, the double positive events is 43.2% and the response (vesicle binding) is 196% (inactive).
The matching figures for `Cc1nc([N+](=O)[O-])c(NCCCO)n1Cc1ccccc1`: 19.6% and 72.9% (inactive).
The corresponding values for `O=C(O)c1[nH]c2ccccc2c1C(c1cccc(O)c1)c1c(C(=O)O)[nH]c2ccccc12` are 36.2% and 361% (inactive).
As to `CCc1cccc2c3c([nH]c12)C(CC)(CC(=O)O)OCC3` (stereo unspecified), the double positive events is 14.8% and the response (vesicle binding) was 487% (inactive).
Turning to `Cn1nc(C(F)(F)F)c2cc(NC(=O)OCC(C)(C)C)sc21`, the double positive events amounted to 43.1% and the response (vesicle binding) was 197% (inactive).
Consider `CC(NC(=S)Nc1ccccc1)C1COc2ccccc2O1` (stereo unspecified), for which the double positive events came out at 63% and the response (vesicle binding) was 843% (inactive).
With `CC1(C)C[C@H]2C3=CCC4[C@@]5(C)CC[C@H](O)[C@](C)(CO)C5CC[C@@]4(C)[C@]3(C)C[C@@H](O)[C@@]2(CO)[C@@H](O)[C@@H]1O` (stereo partly specified), the double positive events turned out to be 14.8% and the response (vesicle binding) was 534% (inactive).
The matching figures for `O=C(NN1C(=O)C2C3C=CC(C3)C2C1=O)c1ccco1` (stereo unspecified): 43% and 570% (inactive).
The matching figures for `CCc1nnc(NC(=O)CSc2nc(SC)ns2)s1`: 35.8% and 236% (inactive).
On to `CC(/C=C/C1(O)C(C)CC(=O)CC1(C)C)OC1OC(CO)C(O)C(O)C1O` (stereo unspecified), for which the double positive events was 38.7% and the response (vesicle binding) is 185% (inactive).
The corresponding values for `CCSc1nnc(SCC(=O)NNC(=O)c2ccccc2F)s1` are 59.2% and 194% (inactive).
`Cc1cccc(C(=O)NCc2nnc(SC(C)C(=O)Nc3nnc(C)s3)n2C)c1` (stereo unspecified): the double positive events was 13.6% and the response (vesicle binding) was 258% (inactive).
In the case of `COCCN1C2=C(COC(C)(C)C2)C(=S)NC1c1ccccc1` (stereo unspecified), the double positive events is 26.4% and the response (vesicle binding) was 676% (inactive).
The matching figures for `CC(=O)Nc1nc2c(s1)C(=O)NCC(C)(C)C2`: 50.4% and 439% (inactive).
The corresponding values for `Cc1ccc(CNC(=O)COC(=O)C2CCC2)cc1` are 37.4% and 742% (inactive).
For the compound `COc1ccccc1OCCn1c(SCC(N)=O)nc2ccccc21`, the double positive events turned out to be 16% and the response (vesicle binding) is 348% (inactive).
On to `O=C1C(=O)N(CCN2CCOCC2)C(c2cccc(Cl)c2)/C1=C(/O)c1ccc2c(c1)OCO2` (stereo unspecified), for which the double positive events is 10.1% and the response (vesicle binding) was 653% (inactive).
The corresponding values for `CCN1CCN(C(=O)C2CCN(S(=O)(=O)c3cc(Cl)ccc3Cl)CC2)CC1` are 29.3% and 223% (inactive).
As for `OC(CNCc1ccc(Cl)c(Cl)c1)c1ccccc1` (stereo unspecified), the double positive events is 58.3% and the response (vesicle binding) is 66.1% (inactive).
As for `O=C(NCc1cccnc1)c1ccccc1NC(=O)c1c(F)cccc1F`, the double positive events amounted to 21.9% and the response (vesicle binding) was 104% (inactive).
The matching figures for `CC(C)N1CCC(NC(=O)Nc2ccccc2)CC1`: 60.7% and 257% (inactive).
As to `CCc1ccc(-n2c(SCc3cc(=O)n4cc(Br)ccc4n3)nc3[nH]ncc3c2=O)cc1`, the double positive events came to 30.8% and the response (vesicle binding) was 314% (inactive).
`O=C1C=C(NCCNc2c(F)c(F)c(CO)c(F)c2F)CCC1`: the double positive events was determined as 42.6% and the response (vesicle binding) is 169% (inactive).
The matching figures for `CCCCCN(C(=O)NC(=O)Nc1cccc(C)c1C)S(C)(=O)=O`: 28.6% and 413% (inactive).
The corresponding values for `Cn1nnnc1NCc1ccc(Cl)c(Cl)c1` are 43.7% and 445% (inactive).
In the case of `COc1ccc(C(=O)NCc2ccc(C)cc2)cc1S(=O)(=O)N1CCCC1`, the double positive events came out at 47.1% and the response (vesicle binding) was 276% (inactive).
The matching figures for `CN(C)N=Nc1ccc2nc[nH]c2c1`: 13.7% and 692% (inactive).
Take `COc1ccc(NC(C(=O)Nc2cccc(C(C)=O)c2)c2ccccc2)cc1` (stereo unspecified): the double positive events came to 36% and the response (vesicle binding) was 198% (inactive).
Turning to `CC1=C(C(=O)OC2CCCCC2)C(c2ccccc2F)NC(=O)N1` (stereo unspecified), the double positive events was 33.6% and the response (vesicle binding) is 167% (inactive).
The corresponding values for `CS(=O)(=O)N1CCc2cc(C(=O)Nc3ccccc3Br)ccc21` are 35.6% and 198% (inactive).
For `COc1cccc(NC(=O)COc2cc(C)cc3oc(=O)cc(C)c23)c1`, the double positive events was 34.7% and the response (vesicle binding) was 510% (inactive).
The matching figures for `C=CC[C@@H](CC(=O)N[C@@H](CO)Cc1ccccc1)C(=O)NCCOC(=O)[C@@H](CC=C)CC(=O)OC(C)(C)C`: 13.7% and 321% (inactive).
The matching figures for `CCOc1cc(C2C(C(=O)OC(C)C)=C(C)NC3=C2C(=O)CCC3)cc([N+](=O)[O-])c1O` (stereo unspecified): 47.9% and 162% (inactive).
The corresponding values for `CC(Oc1ccccc1)C(=O)Nc1c2c(nn1-c1ccccc1)CS(=O)C2` (stereo unspecified) are 7.9% and 237% (inactive).
Consider `COc1ccc(N2CC(C(=O)N[C@@H](C)C(=O)N3CCCCC3)CC2=O)cc1` (stereo partly specified), for which the double positive events came out at 12.6% and the response (vesicle binding) was 315% (inactive).
As to `CC1CCN(c2ccc(S(=O)(=O)Nc3cc(C(=O)O)cc(C(=O)O)c3)cc2[N+](=O)[O-])CC1`, the double positive events stood at 24.9% and the response (vesicle binding) was 234% (inactive).
With `CCC(CC)C(=O)Nc1cc(C(=O)OC)cc(C(=O)OC)c1`, the double positive events was found to be 23.6% and the response (vesicle binding) was 410% (inactive).
The matching figures for `CC(=O)c1cc(-c2ccccc2)n(CCC(=O)NC2CCCCCC2)c1C`: 47.9% and 183% (inactive).
The matching figures for `NC(=O)Nc1ccccc1C(=O)NCCc1ccccc1`: 0% and 0% (active).
The corresponding values for `Cc1sc2ncnc(SCC(=O)Nc3ccc(CN4CCCC4)cc3)c2c1C` are 35.3% and 104% (inactive).
With `C[C@H](OC(=O)n1ccnc1)[C@@H]1O[C@@]2(C)CCC[C@@H]1O2`, the double positive events was 24.9% and the response (vesicle binding) is 376% (inactive).
The corresponding values for `CC(C)(C)c1cc(P(=O)(c2ccccc2)c2ccccc2)ccc1O` are 28.1% and 82.3% (inactive).
`Cc1ccc(N2CC(C(=O)NCCS(=O)(=O)N3CCN(c4ccccc4)CC3)CC2=O)cc1` (stereo unspecified): the double positive events is 11% and the response (vesicle binding) was 383% (inactive).
The corresponding values for `Cc1cc(C)c(NC(=O)CSc2nc3ccncc3[nH]2)c(C)c1` are 24.7% and 968% (inactive).
The matching figures for `CC(=O)NC(C(=O)NCC(N)=O)C(C)C` (stereo unspecified) (Ac-[ξV]-Gly-NH2): 32.4% and 396% (inactive).
The matching figures for `COc1ccc(N(CC(=O)Nc2ccc(C)cc2C)S(=O)(=O)c2ccccc2[N+](=O)[O-])c(OC)c1`: 61.2% and 182% (inactive).
In the case of `CC(=O)c1cccc(NC(=O)CN2C(=O)c3cccnc3Oc3ccc(Cl)cc32)c1`, the double positive events amounted to 54.8% and the response (vesicle binding) was 668% (inactive).
The matching figures for `CC1CC(C)(C)n2c(O)c(N=NC(N)=S)c3cccc1c32` (stereo unspecified): 21.4% and 405% (inactive).
The matching figures for `COc1ccc(C(=O)CC(=O)C(=O)Nc2cc([N+](=O)[O-])ccc2OC)cc1`: 13.4% and 256% (inactive).
For the compound `Cc1cc(C)c(S(=O)(=O)c2cc(F)ccc2C)c(=O)[nH]1`, the double positive events was 44.2% and the response (vesicle binding) is 185% (inactive).
The corresponding values for `COc1ccccc1S(=O)(=O)NCc1ccc(C(=O)N(C)Cc2ccc(F)cc2)cc1` are 31.2% and 557% (inactive).
The matching figures for `Cc1cc(C(=O)N2CCN(c3ccccn3)CC2)c(C)o1`: 21% and 214% (inactive).
As for `CC(=O)N1CCc2cc(S(=O)(=O)NC3CCCCC3)ccc21`, the double positive events was 27% and the response (vesicle binding) is 222% (inactive).
With `CC1CCc2sc(C(=O)NCC(c3ccco3)N3CCCCC3)cc2C1` (stereo unspecified), the double positive events came out at 29.9% and the response (vesicle binding) was 209% (inactive).
The matching figures for `CC1(C)CC(=O)C=C(N2CCOCC2)C1`: 19.8% and 266% (inactive).
On to `COC/C=C/C1=CC2=CC(=O)C(C)(OC(=O)CCC(=O)OC)C(=O)C2=CO1` (stereo unspecified), for which the double positive events worked out at 30.4% and the response (vesicle binding) is 292% (inactive).
The matching figures for `Cc1ccc(C)c2[nH]c(=O)c(CCNC(=O)CC(C)C)cc12`: 38.5% and 832% (inactive).
